Active and inactive are the calls of the source. The rule behind the calls is not given here.
What was measured:
HECPP [1] = assay: Activation of NF-kappaB in HECPP cells at 1000 ug/mL; type: functional, cell-based; details: Mus musculus
Summary of the method: (§1)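 HECPP murine endothelial cells (2.5 × 10⁷) exposed to compound for 2 h. Nuclear extracts prepared, and 5 µg nuclear protein incubated with poly(dI/dC) on ice for 10 min. A ³²P-labeled κ-enhancer NF-κB consensus oligonucleotide was then added. Complexes were resolved on a 4% polyacrylamide gel in 0.25× TBE at 150 V for 2 h, then read by autoradiography (EMSA).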

Splenocyte [2] = assay: Induction of TNF secretion in mouse splenocytes at 100 ug/mL after 4 hrs; type: functional
Summary of the method: (§2)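 Primary male mouse splenocytes, RBC-lysed, plated at 3 × 10⁶ cells/well in Alpha-MEM with 10% FCS. Treated with compound for 4 h at 37 °C. Supernatant TNF measured by ELISA, each sample in duplicate, with triplicate wells per condition. Mean ± SEM reported.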

HECPP [3] = assay: Activation of NF-kappaB in HECPP cells at 300 ug/mL; type: functional, cell-based; details: Mus musculus; summary of the method: as §1
MC-38 (Mus musculus) [4] = assay: Induction of hemorrhagic necrosis in colon 38 tumor bearing C57B1/6 mouse at 200 mg/kg, ip after 24 hrs relative to control; details: route intraperitoneal
[5] = Cytotoxicity against HECPP cells assessed as reduction of cell viability at 600 ug/mL after 24 hrs by MTT assay; type: cell-based; details: mouse
Summary of the method: (§3)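 HECPP murine endothelial cells in M199 with 10% FCS, 37 °C, 5% CO₂. Seeded at 10⁵ cells/well, incubated overnight, then exposed to compound for 24 h. MTT added for 2 h and formazan dissolved in 0.04 N HCl/isopropanol. Absorbance read at 550 nm with 630 nm reference, expressed as percent of metabolically active cells.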

MC-38 (Mus musculus) [6] = assay: Induction of hemorrhagic necrosis in colon 38 tumor bearing C57B1/6 mouse at 25 mg/kg, ip after 24 hrs relative to control; details: route intraperitoneal
Splenocyte [7] = assay: Induction of TNF secretion in mouse splenocytes at 10 ug/mL after 4 hrs; type: functional; summary of the method: as §2
HECPP [8] = assay: Activation of NF-kappaB in HECPP cells at 10 ug/mL; type: functional, cell-based; details: Mus musculus; summary of the method: as §1
MC-38 (Mus musculus) [9] = assay: Induction of hemorrhagic necrosis in colon 38 tumor bearing C57B1/6 mouse at 190 mg/kg, ip after 24 hrs relative to control; details: route intraperitoneal
[10] = Induction of TNF production in murine splenocytes at 100 ug/mL
HECPP [11] = assay: Activation of NF-kappaB in HECPP cells at 30 ug/mL; type: functional, cell-based; details: Mus musculus; summary of the method: as §1
Splenocyte [12] = assay: Induction of TNF secretion in mouse splenocytes at 30 ug/mL after 4 hrs; type: functional; summary of the method: as §2
[13] = Cytotoxicity against HECPP cells assessed as reduction of cell viability at 300 ug/mL after 24 hrs by MTT assay; type: cell-based; details: mouse; summary of the method: as §3

With [N-]=[N+]=Nc1cccc2c(=O)c3cccc(CC(=O)O)c3oc12 as the compound, how does the Activity (HECPP [1]) read?
Its Activity is “Active”.

And the Activity (Splenocyte [2])?
The Activity was 110 pg/mL.

And the Activity (HECPP [3])?
Its Activity is “Active”.

What about the Activity (MC-38 (Mus musculus) [4]) of the same compound?
The Activity was over 95%.

And the Activity [5]?
The Activity was 50%.

For Cc1ccc2c(=O)c3cccc(CC(=O)O)c3oc2c1C [VADIMEZAN], which Activity (MC-38 (Mus musculus) [6]) is on record?
The Activity was over 95%.

What about the Activity (Splenocyte [7]) of the same compound?
Its Activity is 180 pg/mL.

What about the Activity (HECPP [8]) of the same compound?
The Activity was “Active”.

Which results are given for Cc1ccc2c(=O)c3cccc(CC(=O)O)c3oc2c1N=[N+]=[N-]?
Activity (MC-38 (Mus musculus) [9]): >95%; TNF production [10]: <50 pg/mL; Activity (HECPP [11]): Active; Activity (Splenocyte [12]): <50 pg/mL; Activity [13]: 50%
